# Experimental data published in ChEMBL document CHEMBL1687717 (Antimicrob Agents Chemother, 2008).
# Calls of active or inactive are those of the source. The rule behind the calls is not given here.
# Tests used:
# [1] = Effect on growth of Lactobacillus crispatus at 20 ug/ml after 24 hrs
# How it was run: (§1)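 L. crispatus grown in Todd-Hewitt broth flasks at 37°C with shaking, with or without nonformulated GML at 20, 50 or 100 µg/ml. The starting inoculum was 3.0 x 10^6/ml. Samples were taken over 24 h for CFU plate counts.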
# Rhesus monkey [2] = assay: Toxicity in rhesus monkey assessed as induction of vaginal inflammation administered twice daily dose of 5% compound-formulated gel for first 8 weeks followed by 3-weeks rest period and subsequent once daily dose for […] measured 6 months post dose by extensive colposcopy; format: organism-based, Macaca mulatta; details: in vivo, topical_or_ocular, 4383 h
# Rhesus monkey [3] = assay: Toxicity in rhesus monkey assessed as induction of vaginal mucosal lesions administered twice daily dose of 5% compound-formulated gel for first 8 weeks followed by 3-weeks rest period and subsequent once daily dose for […] measured 6 months post dose by extensive colposcopy; format: organism-based, Macaca mulatta; details: in vivo, topical_or_ocular, 4383 h
# Staphylococcus aureus [4] = assay: Inhibition of Staphylococcus aureus MN8 infection induced IL-8 production in human HVEC assessed as at 100 ug/ml by enzyme-linked immunosorbent assay; format: functional, organism-based
# How it was run: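 Human vaginal epithelial cells in keratinocyte serum-free medium without antibiotics were seeded 2–3 days beforehand in 96-well plates. S. aureus MN8 was grown overnight in Todd-Hewitt broth, washed and resuspended in PBS at pH 7.2. Cells received 10^6–10^8 CFU in triplicate, with or without GML at 100 µg/ml, for 6 h. IL-8 was measured by ELISA.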
# [5] = system: Human immunodeficiency virus 1; assay: Antiviral activity against HIV1 infected in human T cells assessed as inhibition of viral infection at 100 ug/mL; format: functional, organism-based; details: T-cell
# Haemophilus = assay: Bactericidal activity against Haemophilus at >=20 ug/ml; format: functional, organism-based
# Helicobacter = assay: Bactericidal activity against Helicobacter at >=20 ug/ml; format: functional
# Lactobacillus crispatus [6] = assay: Suppression of cell viability loss of Lactobacillus crispatus in stationary phase culture at 100 ug/ml after 48 hrs
# Gardnerella = assay: Bactericidal activity against Gardnerella at >=20 ug/ml; format: functional
# [7] = Effect on growth of Lactobacillus crispatus at 50 ug/ml after 24 hrs; how it was run: as §1
# Staphylococcus = assay: Effect on growth of vaginal coagulase negative staphylococci flora in rhesus monkey administered twice daily dose of 5% compound-formulated gel for first 8 weeks followed by 3-weeks rest period and subsequent once daily dose for […] measured 6 months post dose; format: functional, organism-based
# How it was run: (§2)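 Rhesus macaques (9 on GML, 3 on vehicle per time point) received 1 ml intravaginal gel containing 50 mg GML in K-Y warming gel, or vehicle gel, by needleless syringe. Dosing was twice daily for 8 weeks, then 3 weeks of rest, then once daily for 11 weeks. Vaginal swabs were taken 1 h post-dose, held at 4°C, serially diluted in Todd-Hewitt broth and plated on chocolate agar at 37°C in 7% CO2.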
# [8] = Effect on lactic acid production in Lactobacillus crispatus at 50 ug/ml after 8 to 24 hrs; format: ADME
# How it was run: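 Todd-Hewitt broth cultures of L. crispatus were started at 3.0 x 10^6/ml with or without nonformulated GML at 50 µg/ml and incubated at 37°C with shaking. Culture pH was measured on samples removed at set times as an acid-production read-out.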
# Staphylococcus aureus [9] = assay: Growth inhibition of Staphylococcus aureus MN8 using 5% compound-formulated gel after 24 hrs; format: functional, organism-based
# How it was run: (§3)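 Agar disk test: paper disks carrying 30 µl of 5% GML in K-Y warming gel were placed on Todd-Hewitt agar lawns of about 10^6 L. crispatus or S. aureus MN8. Plates were incubated overnight at 37°C in 7% CO2 and scored for visible growth inhibition around the disks. Done in quadruplicate.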
# [10] = Effect on growth of vaginal Lactobacillus flora in rhesus monkey administered twice daily dose of 5% compound-formulated gel for first 8 weeks followed by 3-weeks rest period and subsequent once daily dose for […] measured 6 months post dose; details: in vivo, topical_or_ocular, 4383 h; how it was run: as §2
# Lactobacillus crispatus [11] = assay: Suppression of cell viability loss of Lactobacillus crispatus in stationary phase culture at 100 ug/ml after 48 hrs; format: functional
# How it was run: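 Stationary-phase L. crispatus broth cultures were incubated a further 48 h at 37°C without GML or with GML at 100 µg/ml. Viable counts were then determined by plating.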
# [12] = Effect on growth of Lactobacillus crispatus using 5% compound-formulated gel after 24 hrs; how it was run: as §3
compound,measurement,setting,value
CCCCCCCCCCCC(=O)OCC(O)CO (stereo unspecified) [GLYCEROL MONOLAURATE],Activity,[1],Non-toxic
same,Activity,Rhesus monkey [2],Non-toxic
same,Activity,Rhesus monkey [3],Non-toxic
same,inhibition,Staphylococcus aureus [4],Active
same,inhibition,[5],Active
same,inhibition,Haemophilus,Active
same,inhibition,Helicobacter,Active
same,Activity,Lactobacillus crispatus [6],Active
same,inhibition,Gardnerella,Active
same,Activity,[7],Non-toxic
same,Activity,Staphylococcus,Non-toxic
same,Activity,[8],Non-toxic
same,growth inhibition (GI),Staphylococcus aureus [9],Active
same,Activity,[10],Non-toxic
same,Activity,Lactobacillus crispatus [11],Active
same,Activity,[12],Non-toxic
